Rows were chosen to be rich in hits. Some 1.9% of all compounds tested hit in one or more screens of this group.
Efflux pump mplx = blocks antifungal efflux pumps in multiplex yeast assay. S. cerevisiae Candida pump triplex, Nile Red efflux. inhibition, % at 10 µM. 330,000 compounds, 0.44% hits;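 active = plate passing quality check with inhibition over a set limit, or well fluorescence over plate mean plus 4 SD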;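 note: Nile Red retained in pooled yeast measured as flow cytometry median fluorescence; 0% = buffer negative control and 100% = Enniatin B positive control; higher means more Nile Red kept so more efflux inhibition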
FGF22 binding-1 = shifts melting point of recombinant human FGF22. recombinant FGF22 thermal shift, SYPRO orange fluorescence; percent of sucrose octasulfate shift, DMSO zero. activity (Tm shift, normalised), % at 9.99 µM. 340,000 compounds, 1.5% hits;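 active = mean Tm shift, scaled 0 neutral to 100 positive control, at about 1.3% or above, every replicate too, limit read from the data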
ARFGAP1 inh = inhibits rat ARF GTPase activating protein 1. Q62848. Arfgap1-stimulated ARF1 GTP hydrolysis, GDP FP detection. inhibition, % at 16.5 µM. 360,000 compounds, 0.26% hits. AID 651572;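 active = inhibition above a per-plate limit, mean inhibition of low control wells plus 3 SD, cut at about 25% in these data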;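 note: 0% = DMSO wells with enzyme and 100% = wells lacking Arfgap1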
Target sequence (Q62848 1-136 limits assumed): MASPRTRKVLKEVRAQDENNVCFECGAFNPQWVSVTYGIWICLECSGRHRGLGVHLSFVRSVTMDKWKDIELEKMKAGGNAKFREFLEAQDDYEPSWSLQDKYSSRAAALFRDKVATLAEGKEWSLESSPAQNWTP
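System: truncated rat Arfgap1 GAP domain / Benchmarks: high control wells lacking Arfgap1, low control full reaction with DMSO / Times: compound-enzyme preincubation 20 min, reaction 120 min, detection 60 min, 25 °C / Repeats: one replicate per compound / Also added: human ARF1(Δ1-17)-GTP substrate / Measured by: Tracer-displacement fluorescence polarization with EDTA stop, 620/688 nm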
Rtt109 HAT inh = inhibitors of Candida albicans Rtt109/Vps75 histone acetyltransferase | Q5AAJ8 | purified Rtt109/Vps75, ThioGlo CoA-SH fluorescence, 4 h | inhibition, % at 34.9 µM | 330,000 compounds, 0.16% hits | AID 540336;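 active = inhibition of at least 50% in every replicate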
ASAP1 GAP inh = blocks human ASAP1-stimulated Arf1 GTP hydrolysis; AID 624377; Q9ULH1; 360,000 compounds, 0.19% hits; GDP FP detection; inhibition, % at 16.5 µM; in the data active = inhibition above about 25%;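 note: 0% = vehicle with enzyme and substrate and 100% = no enzyme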
Target sequence (Q9ULH1 325-724 limits assumed): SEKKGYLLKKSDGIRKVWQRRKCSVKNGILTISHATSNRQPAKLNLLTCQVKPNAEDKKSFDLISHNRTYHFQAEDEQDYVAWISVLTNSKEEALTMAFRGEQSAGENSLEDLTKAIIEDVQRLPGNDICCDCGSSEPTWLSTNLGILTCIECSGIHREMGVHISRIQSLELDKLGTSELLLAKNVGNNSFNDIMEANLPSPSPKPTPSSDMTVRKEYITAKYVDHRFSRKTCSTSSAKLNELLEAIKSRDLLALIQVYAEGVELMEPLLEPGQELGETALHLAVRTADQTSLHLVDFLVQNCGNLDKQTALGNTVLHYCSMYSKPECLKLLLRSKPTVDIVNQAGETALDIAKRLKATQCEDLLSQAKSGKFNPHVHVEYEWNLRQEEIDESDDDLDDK
FGF22 binding-2 = binders of human FGF22 by thermal shift; shares compounds with FGF22 binding-1; recombinant FGF22 thermal shift, SYPRO orange fluorescence; thermal shift activity, °C (ΔTm) at 38 µM; 1,000 compounds, 2% hits; AID 720646;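 active = fitted rise in melting shift crosses a set limit at or below the top valid dose tested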
TSA no protein = compound-only SYPRO artifact for FGF22 binders. 1,000 compounds, 2% hits. AC50, µM (titrated, usually from 38 µM). shares compounds with FGF22 binding-1. AID 743019. compound-only SYPRO orange thermal shift counter-screen, no protein;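 active = rising signal whose fitted curve reaches the 0.54 level within the top valid dose, showing a melting point, actives reach about 13 µM in these data; inactive = the rest, including activity in the opposite direction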; note: value is where the raw curve crosses a fixed level and not half-maximal
An asterisk follows results filed as active; i = inactive; / = not tested or not shown; ! = a repeat was not active; [ ] = remark or other dose.

SMILES	Efflux pump mplx	FGF22 binding-1	ARFGAP1 inh	Rtt109 HAT inh	ASAP1 GAP inh	FGF22 binding-2	TSA no protein
Cc1cc(C)c(C)c(S(=O)(=O)Nc2ccccc2C(=O)O)c1C	0	1.4*	-18	4	-27	0.15	i
COCCn1c(C)cc(C(=O)CSc2cc(C)c3ccccc3n2)c1C	0	/	7	/	-13	/	/
COc1cc(NC(=O)c2ccc(OC)c([N+](=O)[O-])c2)ccc1NC(=O)c1cccs1	0	/	-6	4	-1	/	/
CC1=NNC(=O)C1CC(=O)N/N=C/c1ccc(C)o1 (stereo unspecified)	0	0	5	/	5	/	/
COc1ccc(-c2cnc3c(c2)C(=O)N([C@H](C)CO)C[C@@H](C)[C@H](CN(C)C(=O)Cc2ccccc2)O3)cc1	/	0	/	/	/	/	/
O=C(NCC[C@@H]1CC[C@@H](NC(=O)C2CCOCC2)[C@H](CO)O1)Nc1ccc(Cl)cc1	/	1.4*	/	/	/	0.15[42 µM]	i
Cc1noc(C)c1C(=O)N1CCCC(N2CCN(c3cccc(C(F)(F)F)c3)CC2)C1 (stereo unspecified)	0	0	0	-5	-6	/	/
O=C(NNC(=O)c1ccccc1O)c1ccc(NS(=O)(=O)c2ccc(F)cc2)cc1	0	0	2	37	-1	/	/
COc1cc(NC(=O)c2cnc(N)s2)cc(C(=O)Nc2cccc(C(F)(F)F)c2)c1	0	1.7*!	8	/	10	0.064	i
Cc1nn(CC(=O)N(C)C2CCC(C)CC2)c(C)c1S(=O)(=O)N(C)C (stereo unspecified)	0	0	-2	-6	0	/	/
O=C(/C=C/c1ccco1)N(c1ccccn1)c1ccccn1	0	0	13	-19	-2	/	/
COc1ccc(S(=O)(=O)Nc2ccc3c(c2)C(=O)N([C@H](C)CO)C[C@H](C)[C@H](CN(C)CC2CC2)OCCCC[C@H](C)O3)cc1	/	1.4*	/	/	/	0.018	i
N#C[C@H]1[C@@H](c2ccc(C3=CCCCC3)cc2)[C@@H](CO)N1S(=O)(=O)c1ccccc1	/	1.9*	/	/	/	-0.2	i
COc1ccc(OCC(=O)Nc2ccc(NC(=O)c3ccco3)cc2)cc1	0	/	-11	-4	5	/	/
COc1ccc(S(=O)(=O)N(C)C[C@@H]2Oc3c(NS(=O)(=O)c4ccc(C)cc4)cccc3C(=O)N([C@H](C)CO)C[C@@H]2C)cc1	/	1.3*	/	/	/	-0.004[42 µM]	i
O=C(Nc1ccc(S(=O)(=O)Nc2ccccn2)cc1)c1cccc([N+](=O)[O-])c1	0	36*	15	-8	1	0.11	i
Cc1ccc(NC(=O)C(=O)NCC2CCCO2)cc1C (stereo unspecified)	0	0	6	-1	-5	/	/
O=C(NCC[C@H]1CC[C@H](NC(=O)C2CCOCC2)[C@@H](CO)O1)Nc1ccc(Cl)cc1	/	1.5*	/	/	/	-0.047	i
OC[C@H]1[C@@H]2c3ccccc3NC[C@@H]2N1Cc1ccccc1Cl	/	1.4*	/	/	/	0.23[42 µM]	i
CCOC(=O)c1sc(NC(=O)Nc2ccccc2)cc1C	0	2.1*	1	1	4	-0.38	i
C[C@@H]1CN([C@H](C)CO)C(=O)c2cccc(NS(=O)(=O)c3ccc(F)cc3)c2O[C@H]1CN(C)Cc1ccccc1	/	0	/	/	/	/	/
CN(c1ccccc1)S(=O)(=O)c1cccc(NC(=O)c2ccc3ncsc3c2)c1	0	1.4*	-6	-2	-8	-0.047	i
COc1cc(C)c2c(c1C=O)Oc1c(c(C)c(O)c3c1C(O)OC3=O)OC2=O (stereo unspecified)	0	2.1*	-34	-8	-29	0.067	i
COC(=O)Nc1ccc(S(=O)(=O)N2CCCCC2)cc1	0	/	14	/	-1	/	/
O=c1cc[nH]c2ccc(Cl)cc12	0	72*	5	-4	23	0.18	i
SMILES	Efflux pump mplx	FGF22 binding-1	ARFGAP1 inh	Rtt109 HAT inh	ASAP1 GAP inh	FGF22 binding-2	TSA no protein
O=C(Nc1ccccc1)N1C[C@H]2[C@@H](c3ccccc31)[C@@H](CO)N2C(=O)c1ccncc1	/	1.4*	/	/	/	-0.096[42 µM]	i
Cc1ccc(C(=O)Nc2nc(=O)n(C(=O)C3CC3)s2)cc1	0	1.3*	12	-3	8	-0.088	i
CCC(C)N(C(=O)COc1ccc(-c2nnco2)cc1)C1CCS(=O)(=O)C1 (stereo unspecified)	0	36*	1	2	-5	-0.045	i
Cn1cc(CNC(=O)c2sc3cccc(Cl)c3c2Cl)cn1	0	/	4	-5	0	/	/
Brc1ccc(-c2nnc(-c3ccccc3Br)o2)cc1	0	/	5	0	-8	/	/
O=C(CCc1ccc(O)cc1)c1c(O)cc(O)cc1O	0	2.8*	16	-2	18	0.51	2.9µM*
CCC(C)NC(=O)[C@H]1N2C(=O)c3ccccc3C2SC1(C)C (stereo partly specified)	0	0	1	1	-11	/	/
CCC(=O)c1ccc(OCC(=O)OCc2csc(CC(=O)Nc3ccccc3C)n2)cc1	/	0	3	/	4	/	/
COCC(=O)N1[C@H](CO)[C@H](c2ccccc2)C12CN(C(=O)c1ccccc1)C2	/	1.3*	/	/	/	-0.03[42 µM]	i
Cc1cc(C)cc(N(CC(=O)NC2CCC(C)CC2)S(=O)(=O)c2c(C)noc2C)c1 (stereo unspecified)	0	1.4*	4	-4	12	-0.055	i
COc1ccc(OC)c(Nc2nnc(C)c(=O)[nH]2)c1	0	0	-7	/	7	/	/

Compound activity as filed in PubChem BioAssay.
